Laboratory results taken from ChEMBL document CHEMBL1240328, “Selective compounds define Hsp90 as a major inhibitor of apoptosis in small-cell lung cancer” (Nat Chem Biol, 2007).
Calls of active or inactive are those of the source.

Columns and labels:
[1] = target: Heat shock protein HSP 90-beta (Homo sapiens) (UniProt P08238); experiment: Binding affinity to HSP90 in human SKBR3 cells after 24 hrs by fluorescence polarization assay; settings: SK-BR-3
[2] = target: Heat shock protein HSP 90-beta (Homo sapiens) (UniProt P08238); experiment: Inhibition of HSP90-mediated antiapoptotic activity in human NCI-H146 cells assessed as increase in apoptotic cell population at 0.2 to 1 uM after 96 hrs by FACS analysis relative to control; type: cell-based
[3] = target: Heat shock protein HSP 90-beta (Homo sapiens) (UniProt P08238); experiment: Binding affinity to HSP90 in human NCI-H526 cells after 24 hrs by fluorescence polarization assay; type: cell-based
[4] = target: Heat shock protein HSP 90-beta (Homo sapiens) (UniProt P08238); experiment: Inhibition of HSP90-mediated antiapoptotic activity in human WBA cells assessed as induction of cell growth arrest at 10 after 96 hrs by propidium iodide staining-based flow cytometry
[5] = target: Heat shock protein HSP 90-beta (Homo sapiens) (UniProt P08238); experiment: Binding affinity to HSP90 in human NCI-H187 cells after 24 hrs by fluorescence polarization assay
[6] = target: Heat shock protein HSP 90-beta (Homo sapiens) (UniProt P08238); experiment: Inhibition of HSP90 in chemo-resistant human SKI-AC3 cells at 100 uM after 24 hrs by fluorescence polarization assay; type: cell-based
In short: (§1)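 Competitive fluorescence polarization in lysates of H69AR, SKI-AC3 and WBA cells, prepared in HFB buffer pH 7.3 and normalized to Hsp90. Tracer was 3 nM Cy3B-geldanamycin, with incubation for 24 h at 4 °C. EC50 was defined as 50% tracer displacement.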

[7] = target: Heat shock protein HSP 90-beta (Homo sapiens) (UniProt P08238); experiment: Inhibition of HSP90-mediated proliferation of human NCI-H69 cells at 1 to 3 uM after 72 to 96 hrs by sulforhodamine B assay; type: cell-based
[8] = target: Heat shock protein HSP 90-beta (Homo sapiens) (UniProt P08238); experiment: Binding affinity to HSP90 in human NCI-H69 cells after 24 hrs by fluorescence polarization assay
[9] = target: Heat shock protein HSP 90-beta (Homo sapiens) (UniProt P08238); experiment: Inhibition of HSP90-mediated proliferation of human NCI-H526 cells at 1 to 3 uM after 72 to 96 hrs by sulforhodamine B assay; type: cell-based
[10] = target: Heat shock protein HSP 90-beta (Homo sapiens) (UniProt P08238); experiment: Inhibition of HSP90-mediated proliferation of human NCI-N417 cells at 1 to 3 uM after 72 to 96 hrs by sulforhodamine B assay; type: cell-based; settings: NCI-H417
[11] = target: Heat shock protein HSP 90-beta (Homo sapiens) (UniProt P08238); experiment: Inhibition of HSP90-mediated proliferation of human NCI-H209 cells at 1 to 3 uM after 72 to 96 hrs by sulforhodamine B assay; type: cell-based
[12] = target: Heat shock protein HSP 90-beta (Homo sapiens) (UniProt P08238); experiment: Inhibition of HSP90-mediated antiapoptotic activity in human NCI-H209 cells assessed as increase in apoptotic cell population at 0.2 to 1 uM after 96 hrs by FACS analysis relative to control; type: cell-based
[13] = target: Heat shock protein HSP 90-beta (Homo sapiens) (UniProt P08238); experiment: Inhibition of HSP90-mediated antiapoptotic activity in human H69AR cells assessed as induction of cell growth arrest at 10 after 96 hrs by propidium iodide staining-based flow cytometry
[14] = target: Heat shock protein HSP 90-beta (Homo sapiens) (UniProt P08238); experiment: Binding affinity to HSP90 in human NCI-H146 cells after 24 hrs by fluorescence polarization assay; type: cell-based
[15] = target: Heat shock protein HSP 90-beta (Homo sapiens) (UniProt P08238); experiment: Inhibition of HSP90-mediated proliferation of human NCI-H187 cells at 1 to 3 uM after 72 to 96 hrs by sulforhodamine B assay; type: cell-based
[16] = target: Heat shock protein HSP 90-beta (Homo sapiens) (UniProt P08238); experiment: Binding affinity to HSP90 in human NCI-H209 cells after 24 hrs by fluorescence polarization assay; type: cell-based
[17] = target: Heat shock protein HSP 90-beta (Homo sapiens) (UniProt P08238); experiment: Inhibition of HSP90-mediated antiapoptotic activity in human NCI-H510 cells assessed as increase in apoptotic cell population at 0.2 to 1 uM after 96 hrs by FACS analysis relative to control; type: cell-based
[18] = target: Heat shock protein HSP 90-beta (Homo sapiens) (UniProt P08238); experiment: Inhibition of HSP90-mediated antiapoptotic activity in human NCI-H69 cells assessed as increase in apoptotic cell population at 0.2 to 1 uM after 72 hrs by FACS analysis relative to control; type: cell-based
[19] = target: Heat shock protein HSP 90-beta (Homo sapiens) (UniProt P08238); experiment: Binding affinity to HSP90 in human NCI-N417 cells after 24 hrs by fluorescence polarization assay; type: cell-based; settings: NCI-H417
[20] = target: Heat shock protein HSP 90-beta (Homo sapiens) (UniProt P08238); experiment: Inhibition of HSP90-mediated antiapoptotic activity in human NCI-H526 cells assessed as increase in apoptotic cell population at 0.2 to 1 uM after 72 hrs by FACS analysis relative to control; type: cell-based
[21] = target: Heat shock protein HSP 90-beta (Homo sapiens) (UniProt P08238); experiment: Inhibition of HSP90-mediated proliferation of human SKBR3cells after 72 hrs by sulforhodamine B assay
[22] = target: Heat shock protein HSP 90-beta (Homo sapiens) (UniProt P08238); experiment: Inhibition of HSP90-mediated antiapoptotic activity in human SKI-AC3 cells assessed as induction of cell growth arrest at 10 after 96 hrs by propidium iodide staining-based flow cytometry
[23] = target: Heat shock protein HSP 90-beta (Homo sapiens) (UniProt P08238); experiment: Inhibition of HSP90-mediated proliferation of human NCI-H146 cells at 1 to 3 uM after 72 to 96 hrs by sulforhodamine B assay; type: cell-based
[24] = target: Heat shock protein HSP 90-beta (Homo sapiens) (UniProt P08238); experiment: Inhibition of HSP90-mediated antiapoptotic activity in human NCI-N417 cells assessed as increase in apoptotic cell population at 0.2 to 1 uM after 96 hrs by FACS analysis relative to control; type: cell-based
[25] = target: Heat shock protein HSP 90-beta (Homo sapiens) (UniProt P08238); experiment: Binding affinity to HSP90 in human NCI-H510 cells after 24 hrs by fluorescence polarization assay; type: cell-based
[26] = target: Heat shock protein HSP 90-beta (Homo sapiens) (UniProt P08238); experiment: Inhibition of HSP90-mediated proliferation of human NCI-H510 cells at 1 to 3 uM after 72 to 96 hrs by sulforhodamine B assay; type: cell-based
[27] = target: Heat shock protein HSP 90-beta (Homo sapiens) (UniProt P08238); experiment: Inhibition of HSP90 in chemo-resistant human WBA cells at 100 uM after 24 hrs by fluorescence polarization assay; type: cell-based; in short: as §1
[28] = target: Heat shock protein HSP 90-beta (Homo sapiens) (UniProt P08238); experiment: Inhibition of HSP90 in chemo-resistant human H69AR cells at 100 uM after 24 hrs by fluorescence polarization assay; type: cell-based; in short: as §1
[29] = target: Heat shock protein HSP 90-beta (Homo sapiens) (UniProt P08238); experiment: Inhibition of HSP90-mediated antiapoptotic activity in human NCI-H187 cells assessed as increase in apoptotic cell population at 0.2 to 1 uM after 72 hrs by FACS analysis relative to control; type: cell-based
SK-BR-3 [30] = experiment: Inhibition of HSP70-mediated antiapoptotic activity in human SKBR3 cells assessed as release of Apaf-1 from chaperon complex after 24 hrs by Western blot analysis; type: cell-based
In short: (§2)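 SKBr3 cells were treated for 24 h. Lysates were probed by western blot for caspase-3 and PARP cleavage. Apaf-1 complexes were pulled down with Apaf-1 antibody (with control IgG) and immunoblotted.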

SK-BR-3 [31] = experiment: Inhibition of HSP70-mediated antiapoptotic activity in human SKBR3 cells assessed as induction of PARP cleavage after 24 hrs by Western blot analysis; type: cell-based; in short: as §2
SK-BR-3 [32] = experiment: Inhibition of HSP70-mediated antiapoptotic activity in human SKBR3 cells assessed as induction of caspase-3 cleavage after 24 hrs by Western blot analysis; type: cell-based; in short: as §2
NCI-H526 [33] = experiment: Inhibition of HSP70-mediated antiapoptotic activity in human NCI-H526 cells assessed as induction of PARP cleavage after 24 hrs by Western blot analysis; type: cell-based
In short: (§3)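 NCI-H526 cells were treated for 24 h. PARP and caspase-3 cleavage were read by western blot of lysates in Tris/NaCl/NP-40 buffer. Apaf-1 complexes were immunoprecipitated with Apaf-1 antibody, using control IgG, then blotted.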

SK-BR-3 [34] = experiment: Inhibition of HSP70-mediated antiapoptotic activity in human SKBR3 cells assessed as increase in caspase-3 activity after 24 hrs by Western blot analysis; type: cell-based
NCI-H526 [35] = experiment: Inhibition of HSP70-mediated antiapoptotic activity in human NCI-H526 cells assessed as release of Apaf-1 from chaperon complex after 24 hrs by Western blot analysis; type: cell-based; in short: as §3
[36] = target: Heat shock protein HSP 90-beta (Homo sapiens) (UniProt P08238); experiment: Inhibition of HSP90-mediated antiapoptotic activity in human SKBR3 cells assessed as induction of PARP cleavage at 50 uM after 24 hrs by Western blot analysis; type: cell-based; settings: SK-BR-3
In short: (§4)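 SKBr3 cells at 60–70% confluence were exposed to drug or DMSO vehicle. Lysis was in 50 mM Tris pH 7.4, 150 mM NaCl, 1% NP-40, with protein measured by BCA. Lysates of 20–100 µg were run on SDS-PAGE, blotted to nitrocellulose, probed with primary antibodies and detected with a peroxidase-conjugated secondary (1:5,000). Loading was checked with β-actin or PI(3)K p85.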

[37] = target: Heat shock protein HSP 90-beta (Homo sapiens) (UniProt P08238); experiment: Inhibition of HSP90-mediated antiapoptotic activity in human SKBR3 cells assessed as induction of caspase-3 cleavage at 400 uM after 24 hrs by Western blot analysis; type: cell-based; settings: SK-BR-3; in short: as §4
NCI-H526 [38] = experiment: Inhibition of HSP70-mediated antiapoptotic activity in human NCI-H526 cells assessed as induction of caspase-3 cleavage after 24 hrs by Western blot analysis; type: cell-based; in short: as §3
SK-BR-3 [39] = experiment: Inhibition of HSP70-mediated antiapoptotic activity in human SKBR3 cells assessed as induction of cell growth arrest after 72 hrs by propidium iodide staining-based flow cytometry
[40] = target: Heat shock protein HSP 90-beta (Homo sapiens) (UniProt P08238); experiment: Inhibition of HSP90-mediated antiapoptotic activity in human NCI-H526 cells assessed as reduction in BAD phosphorylation at 50 uM after 24 hrs by Western blot analysis; type: cell-based
[41] = target: Heat shock protein HSP 90-beta (Homo sapiens) (UniProt P08238); experiment: Inhibition of HSP90-mediated antiapoptotic activity in human MCF7 cells assessed as induction of caspase-3 cleavage at 50 uM after 24 hrs by Western blot analysis; type: cell-based
[42] = target: Heat shock protein HSP 90-beta (Homo sapiens) (UniProt P08238); experiment: Inhibition of HSP90-mediated antiapoptotic activity in human NCI-H526 cells assessed as induction of Akt degradation at 50 uM after 24 hrs by Western blot analysis; type: cell-based
[43] = target: Heat shock protein HSP 90-beta (Homo sapiens) (UniProt P08238); experiment: Inhibition of HSP90-mediated antiapoptotic activity in human MCF7 cells assessed as induction of caspase-9 cleavage at 50 uM after 24 hrs by Western blot analysis; type: cell-based
[44] = target: Heat shock protein HSP 90-beta (Homo sapiens) (UniProt P08238); experiment: Inhibition of HSP90-mediated antiapoptotic activity in human MCF7 cells assessed as induction of PARP cleavage at 50 uM after 24 hrs by Western blot analysis; type: cell-based
[45] = target: Heat shock protein HSP 90-beta (Homo sapiens) (UniProt P08238); experiment: Inhibition of HSP90-mediated antiapoptotic activity in human SKBR3 cells assessed as induction of cell growth arrest at 50 uM after 24 hrs by propidium iodide staining-based flow cytometry; settings: SK-BR-3
[46] = target: Heat shock protein HSP 90-beta (Homo sapiens) (UniProt P08238); experiment: Inhibition of HSP90-mediated antiapoptotic activity in human MCF7 cells assessed as induction of cell growth arrest at 50 uM after 24 hrs by propidium iodide staining-based flow cytometry
[47] = target: RAC-alpha serine/threonine-protein kinase (Homo sapiens) (UniProt P31749); settings: NCI-H526, 50 uM
Sequence of RAC-alpha serine/threonine-protein kinase (Homo sapiens) (P31749 whole entry): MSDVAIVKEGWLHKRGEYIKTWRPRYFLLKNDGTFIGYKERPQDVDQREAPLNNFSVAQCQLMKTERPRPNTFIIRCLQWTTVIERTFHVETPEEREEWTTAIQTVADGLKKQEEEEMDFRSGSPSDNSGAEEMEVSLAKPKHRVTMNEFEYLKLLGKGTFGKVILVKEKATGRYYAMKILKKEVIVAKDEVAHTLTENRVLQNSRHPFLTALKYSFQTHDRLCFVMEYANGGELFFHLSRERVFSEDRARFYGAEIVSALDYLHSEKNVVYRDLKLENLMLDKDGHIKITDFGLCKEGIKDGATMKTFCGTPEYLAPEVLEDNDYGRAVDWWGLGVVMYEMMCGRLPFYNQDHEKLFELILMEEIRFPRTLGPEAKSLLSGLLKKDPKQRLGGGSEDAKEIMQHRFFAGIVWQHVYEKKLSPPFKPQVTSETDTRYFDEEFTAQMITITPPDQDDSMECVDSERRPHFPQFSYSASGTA

Sequence of Heat shock protein HSP 90-beta (Homo sapiens) (P08238 whole entry): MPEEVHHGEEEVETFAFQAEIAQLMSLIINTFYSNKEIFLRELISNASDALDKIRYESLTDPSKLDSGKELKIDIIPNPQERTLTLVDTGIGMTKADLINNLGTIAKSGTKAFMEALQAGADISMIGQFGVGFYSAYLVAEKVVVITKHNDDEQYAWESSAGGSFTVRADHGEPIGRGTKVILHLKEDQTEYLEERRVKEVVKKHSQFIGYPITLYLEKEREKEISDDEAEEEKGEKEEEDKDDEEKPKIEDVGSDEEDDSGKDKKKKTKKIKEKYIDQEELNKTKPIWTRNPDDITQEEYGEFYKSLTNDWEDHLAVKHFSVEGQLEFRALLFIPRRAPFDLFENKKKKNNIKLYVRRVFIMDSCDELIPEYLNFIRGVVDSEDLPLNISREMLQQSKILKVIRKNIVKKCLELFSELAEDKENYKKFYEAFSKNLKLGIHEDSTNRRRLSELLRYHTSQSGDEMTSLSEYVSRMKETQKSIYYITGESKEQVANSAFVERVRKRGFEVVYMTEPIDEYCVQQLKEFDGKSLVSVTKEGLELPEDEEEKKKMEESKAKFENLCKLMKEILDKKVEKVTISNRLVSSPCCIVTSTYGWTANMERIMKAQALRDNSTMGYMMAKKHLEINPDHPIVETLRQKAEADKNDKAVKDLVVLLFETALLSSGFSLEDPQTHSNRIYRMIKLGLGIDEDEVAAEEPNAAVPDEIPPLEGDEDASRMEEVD

C#CCCCn1c(Sc2cc3c(cc2Br)OCO3)nc2c(N)ncnc21
2: fold change (FC) [2] | fold change (FC) [12] | fold change (FC) [17] | fold change (FC) [18] | fold change (FC) [20] | fold change (FC) [24] | fold change (FC) [29]
active: Activity [1] | Activity [3] | Activity [4] | Activity [5] | inhibition [6] | Activity [8] | Activity [13] | Activity [14] | Activity [16] | Activity [19] | inhibition [21] | Activity [22] | Activity [25] | inhibition [27] | inhibition [28]
50%: inhibition [7] | inhibition [9] | inhibition [10] | inhibition [11] | inhibition [15] | inhibition [23] | inhibition [26]

CCCCCCN(C(=O)CCCCCN1C(=O)NC(c2ccc(-c3ccccc3)cc2)C(C(=O)OCc2ccccc2)=C1C)C(C(=O)NCCCC)c1ccc(OCC(=O)OC)c(C(=O)OC)c1 (configuration not stated)
inactive: inhibition (SK-BR-3 [30]) | inhibition (NCI-H526 [33]) | inhibition (NCI-H526 [35]) | inhibition (NCI-H526 [38])
active: inhibition (SK-BR-3 [31]) | inhibition (SK-BR-3 [32]) | inhibition (SK-BR-3 [34]) | Activity [36] | Activity [37] | inhibition (SK-BR-3 [39]) | inhibition [40] | Activity [41] | Activity [42] | Activity [43] | Activity [44] | Activity [45] | Activity [46]

O=c1[nH]c2ccccc2n1C1CCN(Cc2ccc(-c3nc4cc5[nH]cnc5cc4nc3-c3ccccc3)cc2)CC1
active: inhibition [47]
